Measured values collected from several papers.
Protocols differ between the studies behind these lines.
Cell line: PC-3
Observed: cell growth or viability

For `COc1cc(C(=O)c2nc(-c3cccc4[nH]ccc34)cs2)cc(OC)c1OC`, the IC50 was 0.0065 µM (MTS; 72 h).
For `NS(=O)(=O)c1ccc(-n2nc(C(=O)NN=Cc3ccc(O)cc3)cc2-c2ccccc2)cc1`, the IC50 was 17.2 µM (fluorescence; 48 h).
The IC50 of `COc1cc(C(=O)c2nc(-c3ccsc3)c[nH]2)cc(OC)c1OC` is reported as 0.0873 µM (MTS; 72 h).
`NS(=O)(=O)c1ccc(-n2nc(-c3nnc(S)o3)cc2-c2ccccc2)cc1` has an IC50 of 51.2 µM (fluorescence; 48 h).
`COc1cc(C(=O)c2nc(-c3cccc4cc[nH]c34)c[nH]2)cc(OC)c1OC` gave an IC50 of 0.0316 µM (MTS; 72 h).
`CS(=O)(=O)NCCCCN=C=S` has an IC50 of 25.4 µM (MTT; 24 h).
For `COc1cc(C(=O)c2nc(-c3cccc4[nH]ccc34)c[nH]2)cc2c1OC=CO2`, the IC50 was 0.0102 µM (MTS; 72 h).
With `CC1=CC(=O)C(C(C)C)=CC1=O` the IC50 was 12.8 µM (SRB; 48 h).
`CC(C)c1ccc(/C=C2\N=C(SCC(=O)O)N(c3ccccc3)C2=O)cc1` gave an IC50 of 50 µg/mL (MTT).
`NS(=O)(=O)c1ccc(-n2nc(-c3nnc(CCl)o3)cc2-c2ccccc2)cc1` has an IC50 of 36.2 µM (fluorescence; 48 h).
For `Nc1cc2cccnc2c2ncccc12`, the IC50 was 6.2 µM (MTT; 48 h; dark).
With `COc1cc(C=NNC(=O)c2cc(-c3ccccc3)n(-c3ccc(S(N)(=O)=O)cc3)n2)cc(OC)c1OC` the IC50 was 33.4 µM (fluorescence; 48 h).
`COc1cccc2c1C(=O)c1c(O)c3c(c(O)c1C2=O)C[C@@](O)(C(=O)CO)C[C@@H]3O[C@H]1C[C@H](N)[C@H](O)[C@H](C)O1` has an IC50 of 4.81 µg/mL (MTT).
`CC(C)Cc1ccc([C@H](C)C(=O)O)cc1` has an IC50 of 553 µM (SRB; 72 h).
For `COc1cc(C(=O)c2nc(-c3cccc4[nH]ccc34)c[nH]2)cc2c1OCO2`, the IC50 was 0.005 µM (MTS; 72 h).
With `O=P1(c2ccccc2)CCCCC1` the IC50 was > 100 µM (MTT; 72 h).
`O[C@@H]1[C@@H](O)[C@H](Nc2cc3cccnc3c3ncccc23)OC[C@H]1O` gave an IC50 of 3.9 µM (MTT; 48 h; dark).
The IC50 of `CC(=NNC(=O)c1cc(-c2ccccc2)n(-c2ccc(S(N)(=O)=O)cc2)n1)c1ccc(C)cc1` is reported as 19.2 µM (fluorescence; 48 h).
`O=P1(C2CCCCC2)CCCCC1` gave an IC50 of 64.5 µM (MTT; 72 h).
